From PubChem BioAssay
Mdm2 MdmX PPI = disrupts the human Mdm2-MdmX interaction. inhibition, % at 8 µM. SaOS-2 split-luciferase Mdm2/MdmX complementation, luminescence. O15151+Q00987. actives 3% (n = 330,000);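 active = inhibition of at least 50% at 8 µM in the primary screen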
Target sequence (O15151 whole entry, looked up): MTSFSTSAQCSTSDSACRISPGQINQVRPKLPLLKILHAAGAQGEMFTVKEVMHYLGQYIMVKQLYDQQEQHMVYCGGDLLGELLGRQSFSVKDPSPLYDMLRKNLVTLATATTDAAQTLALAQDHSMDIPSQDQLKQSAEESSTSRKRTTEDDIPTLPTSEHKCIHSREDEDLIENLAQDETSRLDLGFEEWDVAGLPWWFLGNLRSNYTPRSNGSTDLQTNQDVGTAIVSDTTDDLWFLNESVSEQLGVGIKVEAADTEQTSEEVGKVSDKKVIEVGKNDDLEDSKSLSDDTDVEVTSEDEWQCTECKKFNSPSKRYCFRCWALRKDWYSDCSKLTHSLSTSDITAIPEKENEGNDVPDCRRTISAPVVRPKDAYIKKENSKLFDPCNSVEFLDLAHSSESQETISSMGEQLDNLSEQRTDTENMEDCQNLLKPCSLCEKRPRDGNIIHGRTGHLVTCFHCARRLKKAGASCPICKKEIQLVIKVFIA
Target sequence (Q00987 whole entry, looked up): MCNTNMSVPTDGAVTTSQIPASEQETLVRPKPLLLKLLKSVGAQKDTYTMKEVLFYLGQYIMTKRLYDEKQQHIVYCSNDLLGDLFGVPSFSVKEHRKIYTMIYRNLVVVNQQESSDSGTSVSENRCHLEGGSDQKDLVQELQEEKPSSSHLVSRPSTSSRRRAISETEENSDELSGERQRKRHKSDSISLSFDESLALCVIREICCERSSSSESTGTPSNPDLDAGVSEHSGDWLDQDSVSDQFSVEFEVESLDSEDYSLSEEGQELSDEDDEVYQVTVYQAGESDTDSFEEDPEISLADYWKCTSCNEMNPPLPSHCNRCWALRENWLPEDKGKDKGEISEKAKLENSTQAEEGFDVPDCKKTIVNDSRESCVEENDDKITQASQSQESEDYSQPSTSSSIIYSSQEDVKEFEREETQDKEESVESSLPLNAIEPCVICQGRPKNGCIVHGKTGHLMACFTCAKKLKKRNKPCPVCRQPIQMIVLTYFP
CSC inhib = blocks cancer stem cells; cancer stem cell-like cells viability, luminescence; inhibition, % at 7.5 µM; actives 1.1% (n = 300,000); AID 2717; in the data active = inhibition above about 75%; tested in HMLE shEcad cells
Calb FLC = affects C. albicans growth with fluconazole. C. albicans CaCi-2 (fluconazole-resistant clinical isolate) + fluconazole, Alamar Blue growth, 48 h. growth inhibition, % (concentration not given with the values). actives 0.57% (n = 300,000). AID 1979;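 active = growth inhibition above about 58% in most replicates, limit read from the data, passing the limit was not always enough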;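 note: all wells also contain fluconazole at 8 µg/ml as a sub-toxic cotreatment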
T cruzi repl = T. cruzi replication inhibition. actives 1.4% (n = 300,000). inhibition, % (test concentration not listed). T. cruzi beta-gal in NIH3T3, luminescence, 90 h. AID 1885;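 active = mean inhibition across valid replicates above about 55%, limit read from the data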;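 note: signal also drops with host cell toxicity which is not excluded here; higher percent means less beta-gal luminescence so fewer parasites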
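Read-out: Parasite load inhibition, % | Test system: Mouse NIH/3T3 fibroblasts infected with β-gal-expressing T. cruzi Tulahuen C4 | Amount: 5,000 cells/well | Medium: DMEM, 2% fetal bovine serum | Signal: GalScreen β-gal luminescence, detergent lysis, 60 min | Timing: 3 h attach, ≥90 h co-culture | Also added: Tulahuen C4 trypomastigotes, 5000/well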
Beta cell apopt = blocks beta cell apoptosis; AID 435005; actives 0.8% (n = 300,000); INS-1E cytokine-induced death, ATP luminescence, 48 h; percent of positive-control rescue, neutral wells zero; protection from apoptosis, % (test concentration not listed);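 active = Every replicate reaches about 75%, or at least half do and their mean reaches it too, limit read from the data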;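 note: higher means more ATP so stronger rescue from cytokine killing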
NALP3 yeast inh = blocks the NALP3 inflammasome reconstituted in yeast; AID 2825; Yeast reconstituted NLRP3/ASC/caspase-1, beta-gal luminescence, 24 h; actives 0.39% (n = 330,000); inhibition, % at 10 µM;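 active = inhibition of 50% or more; inactive = inhibition below 50%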
Mdm2 MdmX conf = human Mdm2/MdmX binding inhibition, confirmed; actives 55% (n = 10,000); luminescent assay; shares compounds with Mdm2 MdmX PPI; inhibition, % at 8 µM; AID 489028; in the data active = inhibition above about 40%
FLuc counter = inhibits full-length luciferase, flagging false Mdm2/MdmX hits; SaOS-2 full-length luciferase counterscreen, luminescence; actives 77% (n = 6,200); shares compounds with Mdm2 MdmX PPI; inhibition, % at 8 µM;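 active = mean inhibition at 8 µM reaching about 37%, which flags the compound as non-specific, limit read from the data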;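 note: p53-null SaOS-2 cells with luciferase driven by a doxycycline-inducible promoter; compound on cells about two nights before reading with doxycycline added after day one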
Of the large screens only hits and unclear results are named; the others gave an inactive call (follow-up assays come after a bar, where shown). A selection: hits, their analogues and other compounds. The true share with any hit is near 5.3%.

CCC(=O)Nc1cccc(C(=O)/C=C/c2ccccc2)c1	Mdm2 MdmX PPI 95 | Mdm2 MdmX conf inactive | FLuc counter inactive
COc1ccc(C(=O)COC(=O)c2ccc(NC(=O)c3ccccc3)cc2)cc1	none
CCOc1ccccc1CNC(=O)C1CCCN(c2nnc(C)c3c(C)n(-c4ccccc4)nc23)C1 (centres undefined)	Mdm2 MdmX PPI 90 | Mdm2 MdmX conf 41 | FLuc counter inactive
COc1cccc(C(=O)Oc2c(CN3CCOCC3)cc(Cl)c3cccnc23)c1	Mdm2 MdmX PPI 54, Calb FLC 104, Beta cell apopt 90 | Mdm2 MdmX conf 56 | FLuc counter 49
CCCn1c(=O)c(C(=O)NCC2CCCO2)c(O)c2ccccc21 (centres undefined)	Mdm2 MdmX PPI 67 | Mdm2 MdmX conf inactive
CN1/C(=C\C(=O)c2cccc(S(=O)(=O)N3CCCCC3)c2)C(C)(C)c2ccccc21	none
CCCOc1ncnc2c1[nH]c1ccc(OC)cc12	none
N#CCCn1c(=O)n(CCC#N)c2ccccc21	none
CC(CN1CCCCC1)OC(=O)c1ccc(Cl)cc1 (centres undefined)	none
CC(C)c1[nH]nc2c1C1(CCN(Cc3ccccc3)CC1)C(C#N)=C(N)O2	none
CC1=CC(C)(C)N(S(=O)(=O)c2ccc(C)cc2)c2ccccc21	Mdm2 MdmX PPI 63.6 (no result: CSC inhib, Beta cell apopt) | Mdm2 MdmX conf 63.7 | FLuc counter 87.6
N#Cc1ccc(OCC(=O)NCCc2ccc(S(N)(=O)=O)cc2)cc1	none
Cc1ccc(NC(=O)Nc2cc(C(F)(F)F)c[nH]c2=O)cc1	Mdm2 MdmX PPI 58 | Mdm2 MdmX conf 45 | FLuc counter 72
O=C(N/N=C/c1cccnc1)c1cc(-c2ccccc2)nc2ccccc12	none
N#Cc1ccccc1NS(=O)(=O)c1cc2c3c(c1)CCN3C(=O)CC2	none
CCOc1ccc(CCNC(=O)CSCC(=O)Nc2ccc(OC)cc2)cc1OCC	none (no result: Calb FLC, T cruzi repl)
O=C(Nc1ccc(OC(F)F)cc1)Nc1cccc(C(F)(F)F)c1	Mdm2 MdmX PPI 76, Beta cell apopt 78 | Mdm2 MdmX conf 93 | FLuc counter inactive
COCCn1c(SCC(=O)Nc2ccc(F)cc2)nc2c([nH]c3ccccc32)c1=O	none (no result: Beta cell apopt)
COc1ccccc1CNC(=O)C(=O)NCC1OCCN1S(=O)(=O)c1ccc(Br)cc1 (centres undefined)	T cruzi repl inconclusive (no result: Beta cell apopt)
C(=N\Nc1nc(Nc2ccccc2)nc(N2CCOCC2)n1)/c1c[nH]c2ccccc12	Mdm2 MdmX PPI 51.6, T cruzi repl 72.3 (no result: Beta cell apopt) | Mdm2 MdmX conf inactive
O=C(/C=C/c1ccccc1[N+](=O)[O-])c1ccccc1Br	Mdm2 MdmX PPI 72, CSC inhib 84 | Mdm2 MdmX conf inactive
Cc1cc2c(c(=O)n1Cc1ccccn1)C(c1ccc3c(c1)OCO3)C(C#N)=C(N)O2 (centres undefined)	none
Cc1ccc(S(=O)(=O)Nc2ccc(NC(=O)Nc3cccc(C(F)(F)F)c3)cc2)cc1	Mdm2 MdmX PPI 85, CSC inhib 96, Beta cell apopt 96 | Mdm2 MdmX conf 46 | FLuc counter 77
CC(=O)c1c(C)[nH]c(C(=O)OCC(=O)Nc2cc(S(=O)(=O)N3CCCC3)ccc2Cl)c1C	Mdm2 MdmX PPI 54.0 | Mdm2 MdmX conf inactive
CCOC(=O)C1CCN(c2ncnc3c2cnn3-c2ccc(Cl)cc2)CC1	none
COC(=O)c1cc(=O)n(CCc2ccccc2)c(=Nc2ccc(F)cc2)s1	none
NC(=O)C1CCN(C(=O)CCc2ccsc2)CC1	none
Cc1ccc(S(=O)(=O)N2CCN(C(=O)c3ccc(OCc4c(C)noc4C)cc3)CC2)cc1	none
C=C1C(=O)O[C@@H]2[C@H]1[C@@H](OC(=O)/C(C)=C/C)C/C(C)=C\C(=O)/C=C(\C)[C@@H]2O	Mdm2 MdmX PPI 100.3 | Mdm2 MdmX conf 83.4 | FLuc counter 51.4
COc1cc(C(=O)Oc2c(OC)cc(C(=S)N3CCOCC3)cc2OC)cc(OC)c1OC	none
CCOC(=O)N1CCN(C(=O)C(NC(=O)c2ccco2)C(C)C)CC1 (centres undefined)	none
Cc1c(CCOC(=O)CC23CC4CC(CC(C4)C2)C3)sc[n+]1CC(=O)c1ccccc1	Mdm2 MdmX PPI 53.9, CSC inhib 100.0 | Mdm2 MdmX conf inactive
COC(=O)CSc1n[nH]c(=S)s1	none
CCc1cc(=O)n2c([nH]c3ccccc32)c1C#N	none
Cc1ccc(S(=O)(=O)C(NC(=O)c2ccccc2)=C(Cl)Cl)cc1	Mdm2 MdmX PPI 65 | Mdm2 MdmX conf inactive
Cc1ccccc1C(=O)O/N=C(\N)c1cccc([N+](=O)[O-])c1	none
COc1cc(CN2CCC(C(=O)NCC(C)(C)CN(C)C)CC2)ccc1OCc1ccccc1	Mdm2 MdmX PPI 92 (no result: Beta cell apopt) | Mdm2 MdmX conf 80 | FLuc counter 71
OC(CNCc1ccc(-c2ccccc2)cc1)c1ccccc1 (centres undefined)	Mdm2 MdmX PPI 53 | Mdm2 MdmX conf 58 | FLuc counter inactive
Oc1[nH]c2ccc(Br)cc2c1N=NC(=S)NCC1CCCO1 (centres undefined)	Mdm2 MdmX PPI 68, T cruzi repl 60 | Mdm2 MdmX conf 53 | FLuc counter 48
COC(=O)c1cc(=O)n(CCc2ccc(OC)cc2)c(=Nc2ccc(F)c(Cl)c2)s1	Mdm2 MdmX PPI 71, CSC inhib 100 | Mdm2 MdmX conf inactive
C/C(=N\Nc1nc(-c2ccccc2O)nc2ccccc12)c1ccccc1	none
O=S(=O)(Nc1nc2ccccc2nc1Nc1ccc2c(c1)OCO2)c1ccc(F)cc1	Mdm2 MdmX PPI 50 | Mdm2 MdmX conf inactive
O=C(O)c1cc2c([nH]c1=O)CCCC2	none
COc1ccc(NC(=O)Cn2nnc(-c3ccccc3NS(=O)(=O)c3ccc(OC)cc3)n2)cc1	Mdm2 MdmX PPI 67.0 | Mdm2 MdmX conf 54.8 | FLuc counter 83.4
CCOC(=O)C1=C(c2ccccc2)NC(N)=NC1c1ccc(OCc2ccc(C(=O)OC)cc2)cc1 (centres undefined)	Mdm2 MdmX PPI 100 | Mdm2 MdmX conf inactive | FLuc counter 72
CC(=O)c1c(C)[nH]c(C(=O)Nc2ccc(Cl)c(S(=O)(=O)N3CCOCC3)c2)c1C	Mdm2 MdmX PPI 59.4 | Mdm2 MdmX conf inactive
COc1cccc2sc(Nc3nnc(-c4ccccc4Cl)o3)nc12	Mdm2 MdmX PPI 65 (no result: Beta cell apopt) | Mdm2 MdmX conf 65 | FLuc counter 54
O=C(/C=C/c1ccccc1)Nc1cc(NC(=O)/C=C/c2ccccc2)cc(C(=O)O)c1	none
O=C(Nc1nc(-c2ccccc2)cs1)c1ccc(N2CCOCC2)c([N+](=O)[O-])c1	Mdm2 MdmX PPI 55, T cruzi repl 55 | Mdm2 MdmX conf 52 | FLuc counter 56
O=Cc1cccc(Oc2ccc([N+](=O)[O-])cc2[N+](=O)[O-])c1	Mdm2 MdmX PPI 64 | Mdm2 MdmX conf inactive
CCN(c1ccccc1)S(=O)(=O)c1ccc(C(=O)Nc2ccc(C)cn2)cc1	none
CC1(C)C(=O)Nc2ccccc2N1C(=O)COc1ncnc2ccccc12	none
